# Measured values taken from ChEMBL document CHEMBL1124636, “3,4-Dihydro-2H-1-benzopyran-2-carboxylic acids and related compounds as leukotriene antagonists” (J Med Chem, 1989).
# Activity calls are given as the source filed them. No cut-off for these calls is given here.
# What was measured:
# Cavia porcellus [1] = assay: (§1) Inhibition of leukotriene D4 induced bronchoconstriction in anesthetized guinea pigs after aerosol administration as 1% solution; format: functional, organism-based
# How it was run: (§2)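 Guinea pigs given propranolol 0.1 mg/kg iv 5 min before 5-min ultrasonic nebulizer exposure to aqueous, NaOH-neutralized drug (% w/v) or distilled water, breathing spontaneously. LTD4 50 µg/kg iv 30 s after exposure; tracheal pressure change.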
# Cavia porcellus [2] = assay: Inhibition of leukotriene D4 induced bronchoconstriction in anesthetized guinea pigs after intravenous administration; format: functional; conditions: read-out: ID50 (the source's name)
# How it was run: (§3)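 Male Hartley guinea pigs, 400–600 g, urethane 2 g/kg ip, jugular cannula, propranolol 0.1 mg/kg iv 5 min before challenge, succinylcholine 1.2 mg/kg iv, ventilated. Vehicle or drug iv 30 s before LTD4 25 µg/kg iv; tracheal pressure change.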
# Cavia porcellus [3] = assay: Inhibition of leukotriene D4 induced bronchoconstriction in anesthetized guinea pigs after intravenous administration at a dose of 10 mg/kg; format: functional; how it was run: as §3
# [4] = target: T1, Cysteinyl leukotriene receptor 1 (Cavia porcellus) (UniProt Q2NNR5); conditions: Lung, 10 uM
# T1 sequence (whole entry): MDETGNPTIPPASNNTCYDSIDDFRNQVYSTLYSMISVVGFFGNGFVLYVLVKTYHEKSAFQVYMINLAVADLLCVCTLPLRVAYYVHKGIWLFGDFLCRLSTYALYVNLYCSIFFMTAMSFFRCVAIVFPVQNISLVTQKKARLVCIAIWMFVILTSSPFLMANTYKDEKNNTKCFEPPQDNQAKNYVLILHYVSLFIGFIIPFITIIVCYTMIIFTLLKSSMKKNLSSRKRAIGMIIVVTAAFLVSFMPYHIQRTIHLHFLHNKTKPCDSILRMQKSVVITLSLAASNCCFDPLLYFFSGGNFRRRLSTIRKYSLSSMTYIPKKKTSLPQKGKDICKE
# [5] = target: T2, Cysteinyl leukotriene receptor 1 (Cavia porcellus, UniProt Q2NNR5); assay: Inhibitory activity of compound to block binding of [3H]leukotriene D4 to Cysteinyl leukotriene D4 receptor sites in homogenized guinea pig lung
# T2 sequence (Q2NNR5 whole entry): T1 sequence (whole entry)
# How it was run: (§4)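 Lung from male Hartley guinea pigs (400–500 g), homogenized in sucrose/Tris pH 7.5 with protease inhibitors; 30000g membrane pellet in 10 mM PIPES pH 7.5, 50 mM NaCl. Binding: Tyrode, 0.1% BSA, 1 mM glycine, 1 mM cysteine, 3.5 nM [3H]LTD4, 100–200 µg protein, 20 °C, 30 min; glass-fiber filtration. Nonspecific with 10^-6 M LTD4. Triplicate screen at 10 µM; IC50 by linear regression.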
# Cavia porcellus [6] = assay: as §1; format: functional; how it was run: as §2
# Cavia porcellus [7] = assay: (§5) Duration of action of leukotriene E4 as time for inhibition to decrease to 40%, compound was administered at a dose of 10 mg/kg; format: ADME, organism-based; set-up: dose 10 mg/kg; conditions: guinea pig, in vivo
# How it was run: (§6)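 Intravenous guinea pig bronchoconstriction with LTE4 challenge; drug 10 mg/kg iv. Duration taken as time for inhibition to fall to 40%.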
# Cavia porcellus [8] = assay: Time taken for inhibition of antigen induced bronchoconstriction in guinea pig to decrease to 40%, compound administered at a concentration of 1%, for 5 min by aerosol; format: organism-based; conditions: in vivo, inhaled_or_intranasal
# How it was run: (§7)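 Aerosol guinea pig bronchoconstriction with antigen challenge; drug given as 1% nebulized solution for 5 min. Duration taken as time for inhibition to fall to 40%.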
# Cavia porcellus [9] = assay: Inhibitory activity to inhibit arachidonic acid induced bronchoconstriction (when administered at a concentration of 1%, by aerosol); Not active; format: functional, organism-based
# Cavia porcellus [10] = assay: In vivo guinea pig bronchoconstriction against leukotriene D4 when administered a compound dose (mg/kg) intravenously; format: functional; conditions: Lung, iv, read-out: ID50 (the source's name); how it was run: as §3
# Cavia porcellus [11] = assay: (§8) Duration of action of leukotriene D4 as time for inhibition to decrease to 40%, compound was administered at a dose of 10 mg/kg; format: ADME, organism-based; set-up: dose 10 mg/kg; conditions: guinea pig, in vivo
# How it was run: (§9)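 Intravenous guinea pig bronchoconstriction with LTD4 challenge; drug 10 mg/kg iv. Duration taken as time for inhibition to fall to 40%.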
# Cavia porcellus [12] = assay: Activity against histamine induced bronchoconstriction in guinea pig (when administered at a concentration of 1%, by aerosol); Not active; format: functional, organism-based
# Cavia porcellus [13] = assay: Activity against platelet activating factor in guinea pig (when administered at a concentration of 1%, by aerosol); Not active; format: functional, organism-based
# Cavia porcellus [14] = assay: In vivo guinea pig bronchoconstriction against leukotriene E4 when administered a compound dose(mg/kg) intravenously; format: functional; conditions: Lung, iv, read-out: ID50 (the source's name)
# Cavia porcellus [15] = assay: Activity against histamine induced bronchoconstriction in guinea pig, no significant inhibition when compound dose (10 mg/kg) given intravenously; Not active.; format: functional, organism-based
# Cavia porcellus [16] = assay: In vivo guinea pig bronchoconstriction against leukotriene C4 when administered at a concentration of 1%, by aerosol; NS means no significant inhibition.; format: functional, organism-based; conditions: Lung
# Cavia porcellus [17] = organism: Cavia porcellus; assay: In vitro activity to inhibit SRS-A induced contraction of guinea pig ileum
# Cavia porcellus [18] = assay: Duration of action of leukotriene D4 as time for inhibition to decrease to 40%, when compound was administered at a concentration of 1%, for 5 min by aerosol; format: ADME, organism-based; conditions: guinea pig, in vivo, inhaled_or_intranasal
# How it was run: (§10)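 Aerosol guinea pig bronchoconstriction with LTD4 challenge; drug given as 1% nebulized solution for 5 min. Duration taken as time for inhibition to fall to 40%.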
# Cavia porcellus [19] = assay: (§11) Duration of action of leukotriene E4 as time for inhibition to decrease to 40%, compound administered at a concentration of 1%,for 5 min by aerosol; format: ADME, organism-based; conditions: guinea pig, in vivo, inhaled_or_intranasal
# How it was run: (§12)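 Aerosol guinea pig bronchoconstriction with LTE4 challenge; drug given as 1% nebulized solution for 5 min. Duration taken as time for inhibition to fall to 40%.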
# Cavia porcellus [20] = assay: In vivo guinea pig bronchoconstriction against leukotriene C4 when administered a compound dose (mg/kg) intravenously; format: functional; conditions: Lung, iv, read-out: ID50 (the source's name)
# Cavia porcellus [21] = assay: Activity against platelet activating factor in guinea pig, no significant inhibition when compound dose (10 mg/kg) given intravenously; Not active.; format: functional, organism-based
# Cavia porcellus [22] = assay: In vivo guinea pig bronchoconstriction against leukotriene B4 (when administered at a concentration of 1%, by aerosol); Not active; conditions: Lung
# [23] = target: Dual specificity calcium/calmodulin-dependent 3',5'-cyclic nucleotide phosphodiesterase 1A (Bos taurus, UniProt P14100); assay: Inhibition of bovine heart Phosphodiesterase 1A
# Chain of Dual specificity calcium/calmodulin-dependent 3',5'-cyclic nucleotide phosphodiesterase 1A (P14100 whole entry): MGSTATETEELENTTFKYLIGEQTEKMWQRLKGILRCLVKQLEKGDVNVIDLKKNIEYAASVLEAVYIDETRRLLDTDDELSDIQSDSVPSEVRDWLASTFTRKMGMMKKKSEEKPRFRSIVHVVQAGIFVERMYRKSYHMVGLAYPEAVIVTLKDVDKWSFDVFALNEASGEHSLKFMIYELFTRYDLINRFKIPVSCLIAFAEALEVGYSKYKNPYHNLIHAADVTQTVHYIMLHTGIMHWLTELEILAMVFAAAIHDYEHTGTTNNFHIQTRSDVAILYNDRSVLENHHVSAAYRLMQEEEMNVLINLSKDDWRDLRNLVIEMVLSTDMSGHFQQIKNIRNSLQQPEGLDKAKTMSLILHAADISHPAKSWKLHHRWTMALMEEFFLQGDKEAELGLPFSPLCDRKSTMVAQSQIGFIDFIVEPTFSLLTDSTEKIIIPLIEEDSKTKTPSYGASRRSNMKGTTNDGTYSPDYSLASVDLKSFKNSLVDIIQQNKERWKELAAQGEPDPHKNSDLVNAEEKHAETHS
# Cavia porcellus [24] = organism: Cavia porcellus; assay: In vitro activity to inhibit leukotriene D4 induced contraction of guinea pig trachea; format: functional; conditions: read-out: pA2 (converted)
# How it was run: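 Guinea pig tracheal smooth muscle contracted by LTD4; pA2 and Schild slope reported.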
# Rattus norvegicus [25] = organism: Rattus norvegicus; assay: Inhibitory activity to inhibit Inophore-induced arachidonic acid metabolism (inhibition of LTB4 formation) in rat; Inactive = no significant inhibition at a concentration of 100 uM; format: functional, organism-based
# How it was run: (§13)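 Rat peritoneal macrophages adhered 90 min at 37 °C, labeled with [14C]arachidonic acid 90 min, washed. Compound 30 min at 37 °C, then A23187 0.5 µM for 20 min. LTB4 and PGE2 in medium by radioimmunoassay.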
# [26] = Inhibitory activity to inhibit Inophore-induced arachidonic acid metabolism (inhibition of PGE-2 formation) in rat; format: functional; how it was run: as §13
# [27] = target: T1, Cysteinyl leukotriene receptor 1 (Cavia porcellus); assay: Inhibitory activity of compound to block binding of [3H]leukotriene D4 to Cysteinyl L-Cysteinyl leukotriene D4 receptor sites in homogenized guinea pig lung at 10 uM; how it was run: as §4
# Cavia porcellus [28] = assay: Activity against histamine induced bronchoconstriction in guinea pig, no significant inhibition when compound dose (10 mg/kg) given intravenously; NA means inactive; format: functional, organism-based
# Cavia porcellus [29] = assay: Duration of action of leukotriene D4 as time for inhibition to decrease to 40%, compound was administered at a concentration 1%, for 5 min by aerosol; format: functional; how it was run: as §10
# Rattus norvegicus [30] = organism: Rattus norvegicus; assay: Inhibitory activity to inhibit Inophore-induced arachidonic acid metabolism (inhibition of LTB4 formation) in rat; format: functional, organism-based; how it was run: as §13
# Cavia porcellus [31] = assay: as §5; format: functional; how it was run: as §6
# Cavia porcellus [32] = assay: as §11; format: functional; how it was run: as §12
# Cavia porcellus [33] = assay: as §8; format: functional; how it was run: as §9
# Cavia porcellus [34] = assay: Activity against platelet activating factor in guinea pig, no significant inhibition when compound dose (10 mg/kg) given intravenously; NA means inactive; format: functional, organism-based
# Cavia porcellus [35] = organism: Cavia porcellus; assay: Activity against histamine induced bronchoconstriction in guinea pig, no significant inhibition at concentration of 1% by aerosol; NA means inactive; format: functional, organism-based
# Cavia porcellus [36] = assay: Time taken for inhibition of antigen induced bronchoconstriction in guinea pig to decrease to 40%, compound was administered at a concentration of 1%, for 5 min by aerosol; format: functional; how it was run: as §7
# Cavia porcellus [37] = organism: Cavia porcellus; assay: Inhibitory activity to inhibit antigen induced bronchoconstriction in guinea pig; format: functional
# Cavia porcellus [38] = organism: Cavia porcellus; assay: Activity against platelet activating factor in guinea pig, no significant inhibition at concentration of 1% by aerosol; NA means inactive; format: functional, organism-based
# Cavia porcellus [39] = assay: Inhibition of leukotriene E4 induced bronchoconstriction in anesthetized guinea pigs after aerosol administration as 1% solution; format: functional
# [40] = tested on: Cysteinyl leukotriene receptor (Cavia porcellus); assay: Inhibitory activity to block binding of [3H]leukotriene D4 to LTD4 receptor sites in homogenized guinea pig lung at 10 uM
# Cavia porcellus [41] = assay: Inhibition of leukotriene E4 induced bronchoconstriction in anesthetized guinea pigs after intravenous administration at a dose of 10 mg/kg; format: functional
structure (smiles),measurement,setting,value
CCCc1c(OCCCCCOc2cc3c(cc2C(C)=O)CCC(CCC)(C(=O)O)O3)ccc(C(C)=O)c1O (configuration not stated),IC50,Cavia porcellus [1],0.9 % conc
same,ED50,Cavia porcellus [2],8 mg/kg
same,inhibition in vivo at 10 mg/kg,Cavia porcellus [3],56%
same,inhibition,[4],70%
same,IC50,[5],2 µM
same,Inhibition,Cavia porcellus [6],51%
CCCc1c(OCC(O)COc2ccc3c(=O)cc(C(=O)O)oc3c2CCC)ccc(C(C)=O)c1O (configuration not stated) [FPL-55712],Duration,Cavia porcellus [7],6 min
same,Duration,Cavia porcellus [8],270 min
same,IC50,Cavia porcellus [1],0.5 % conc
same,ED50,Cavia porcellus [2],2 mg/kg
same,inhibition,Cavia porcellus [9],inactive
same,ED50,Cavia porcellus [10],2 mg/kg
same,Duration,Cavia porcellus [11],6 min
same,inhibition,Cavia porcellus [12],inactive
same,inhibition,Cavia porcellus [13],inactive
same,ED50,Cavia porcellus [14],1 mg/kg
same,inhibition in vivo at 10 mg/kg,Cavia porcellus [3],92%
same,inhibition,Cavia porcellus [15],inactive
same,inhibition,Cavia porcellus [16],inactive
same,IC50,Cavia porcellus [17],0.05 µM
same,Duration,Cavia porcellus [18],60 min
same,Inhibition,Cavia porcellus [6],64%
same,Duration,Cavia porcellus [19],50 min
same,ED50,Cavia porcellus [20],6 mg/kg
same,inhibition,Cavia porcellus [21],inactive
same,inhibition,Cavia porcellus [22],inactive
same,IC50,[23],40 µM
same,Kb,Cavia porcellus [24],1 µM
O=C(O)c1ccc(OCCn2ccnc2)cc1 [DAZOXIBEN],IC50,Rattus norvegicus [25],Not Active
same,IC50,[26],10 µM
CCCc1c(OCCCCCOc2cc3c(cc2C(C)=O)CCC(C(=O)O)O3)ccc(C(C)=O)c1O (configuration not stated) [ABLUKAST],inhibition,[27],70%
same,inhibition,Cavia porcellus [28],inactive
same,Duration,Cavia porcellus [29],150 min
same,IC50,Cavia porcellus [1],0.007 % conc
same,IC50,Rattus norvegicus [30],4 µM
same,ED50,Cavia porcellus [2],5 mg/kg
same,ED50,Cavia porcellus [10],5 mg/kg
same,Duration,Cavia porcellus [31],40 min
same,Duration,Cavia porcellus [32],90 min
same,ED50,Cavia porcellus [14],1 mg/kg
same,Duration,Cavia porcellus [33],40 min
same,inhibition,Cavia porcellus [34],inactive
same,inhibition in vivo at 10 mg/kg,Cavia porcellus [3],93%
same,inhibition,Cavia porcellus [35],inactive
same,IC50,Cavia porcellus [17],0.06 µM
same,Duration,Cavia porcellus [36],250 min
same,IC50,[5],4 µM
same,Inhibition,Cavia porcellus [6],89%
same,Inhibition,Cavia porcellus [37],0.027%
same,ED50,Cavia porcellus [20],3 mg/kg
same,IC50,[26],7 µM
same,IC50,[23],36 µM
same,inhibition,Cavia porcellus [38],inactive
same,Kb,Cavia porcellus [24],0.251 µM
CCCc1c(OCCCOc2c(C)c(C)c3c(c2C)CCC(C)(C(=O)O)O3)ccc(C(C)=O)c1O (configuration not stated),Inhibition,Cavia porcellus [39],53%
same,inhibition,[40],88%
same,inhibition in vivo at 10 mg/kg,Cavia porcellus [41],99%
